# In paper PMC4427559 (Drug development and industrial pharmacy, 2015):
# Key:
# [1] = Solution state pH stability in USP buffers at 37 °C; assay type: physicochemical; details: for Degradation half-life t½: calculated from k
# Summary of the method: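 Test compound (1 mg/mL acetonitrile stock) added 1:10 to 0.2 M USP buffers (n = 3) in amber vials. Buffers were HCl (pH 2), acid phthalate (pH 3–4), neutralized phthalate (pH 5), phosphate (pH 6–7) and borate (pH 8–10). Incubation at 37 °C, light-protected. Quantified by isocratic C18 HPLC-UV at 300 nm with warfarin IS. Log % remaining plotted against time; half-lives from first-order kinetics.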
# [2] = Stability in human plasma at 37 °C; assay type: in vitro ADME
# [3] = Solubility in common solvents, shaker method, HPLC; assay type: physicochemical
# [4] = cited from earlier work
# [5] = Plasma protein binding by ultracentrifugation/ultrafiltration; assay type: in vitro ADME, human; details: 37 °C
# [6] = Stability in rat plasma at 37 °C; assay type: in vitro ADME; details: male, Sprague Dawley
# [7] = cited from earlier work; remark: listed apart in the source
smiles,measurement,setting,value
"Oc1ccc(/C=C/c2cc(O)cc(O)c2)cc1 [resveratrol, trans-3,5,4′-trihydroxystilbene]",Original concentration remaining,"[1]; acidic and neutral conditions, at 193 h",More than 70%
same,Degradation rate constant k,"[1]; pH 2, hydrochloric acid buffer 0.2 M",0.000506 h⁻¹
same,Degradation rate constant k,"[1]; pH 3, acid phthalate buffer 0.2 M",0.000353 h⁻¹
same,Degradation rate constant k,"[1]; pH 4, acid phthalate buffer 0.2 M",0.000151 h⁻¹
same,Degradation rate constant k,"[1]; pH 5, neutralized phthalate buffer 0.2 M",0.00011 h⁻¹
same,Degradation rate constant k,"[1]; pH 6, phosphate buffer 0.2 M",0.000147 h⁻¹
same,Degradation half-life t½,"[1]; pH 6, phosphate buffer 0.2 M",195.5 days
same,Degradation rate constant k,"[1]; pH 7, phosphate buffer 0.2 M",0.00247 h⁻¹
same,Resveratrol remaining,"[1]; pH 8, 9 or 10, at 50 and 80 h",Less than 2%
same,Degradation rate constant k,"[1]; pH 8, borate buffer 0.2 M",0.0488 h⁻¹
same,Degradation rate constant k,"[1]; pH 9, borate buffer 0.2 M",0.4000 h⁻¹
same,Degradation half-life t½,"[1]; pH 9, borate buffer 0.2 M",0.0722 days
same,Degradation rate constant k,"[1]; pH 10, borate buffer 0.2 M",0.0335 h⁻¹
same,half-life at 50 µg/mL,[2],54 h
same,Solubility,"[3]; PEG-400, room temperature (25 °C), mean, n = 3",373.85 mg/mL
same,Solubility in words,[3]; water,not soluble
same,Water solubility,[4],0.05 mg/mL
same,Bound fraction (%) ±standard deviation (n = 6),[5]; human plasma spiked at 5 µg/mL,98.2 ± 0.41%
same,Bound fraction (%) ±standard deviation (n = 6),[5]; human plasma spiked at 12.5 µg/mL,98.5 ± 0.23%
same,Bound fraction (%) ±standard deviation (n = 6),[5]; human plasma spiked at 25 µg/mL,98.3 ± 0.33%
same,Plasma protein binding (mean),"[5]; human plasma, over 5, 12.5 and 25 µg/mL",98%
same,fraction unbound at 30 min,"[5]; human, human plasma, Plasma protein binding (mean), over 5, 12.5 and 25 µg/mL",0.017
same,half-life at 50 µg/mL,[6],25 h
same,pKa1,[7],8.8
same,pKa2,[7],9.8
same,pKa3,[7],11.4
